Results of several laboratories.
Each line is one published result; the experiments were not run side by side.
Matrix: Caco-2

With `N[C@@H](COCC(=O)N1CCC[C@H](C(=O)NCc2nc(-c3ccc(C(F)(F)F)cc3)cs2)C1)c1ccccc1` the Papp A→B was 8.5 ×10⁻⁶ cm/s (pH 7.4).
`Nc1nc2c(ncn2COCCO)c(=O)[nH]1` gave a Papp A→B of 0.18 ×10⁻⁶ cm/s (5 µM; 2 h).
With `Oc1cc(O)c2c(c1)O[C@H](c1ccc(O)c(O)c1)[C@H](O)C2` the Papp A→B was 1.26 ×10⁻⁶ cm/s (100 µg/mL; 2 h).
With `N#Cc1ccc(C[C@H](Nc2nnc(-c3ccc(F)cc3)o2)C(=O)N2CCc3ccccc32)cc1` the Papp A→B was 62.9 ×10⁻⁶ cm/s (100 µM; 2 h).
For `CC(C)NCC(O)COc1cccc2ccccc12` (stereo not drawn), the Papp A→B was 29.7 ×10⁻⁶ cm/s (10 µM; 2 h).
For `C[C@@H]1O[C@@H](OC[C@H]2O[C@@H](Oc3c(-c4ccc(O)c(O)c4)oc4cc(O)cc(O)c4c3=O)[C@H](O)[C@@H](O)[C@@H]2O)[C@H](O)[C@H](O)[C@H]1O`, the Papp A→B was 0.293 ×10⁻⁶ cm/s (200 µg/mL).
The Papp A→B of `O=C(N[C@@H](c1ccccc1)[C@H]1CCCN1)C1=CN(c2ncnc3[nH]ccc23)CCS1` is reported as < 0.3 ×10⁻⁶ cm/s (10 µM; pH 6.5).
`O=c1c2cc(Cl)c(CO)cc2[nH]c(=S)n1Cc1cccnc1` gave a Papp A→B of 12.3 ×10⁻⁶ cm/s (10 µM; 90 min; pH 7.4).
`O=c1c(O[C@@H]2O[C@H](CO)[C@H](O)[C@H](O)[C@H]2O)c(-c2ccc(O)c(O)c2)oc2cc(O)cc(O)c12` gave a Papp A→B of 0.383 ×10⁻⁶ cm/s (100 µg/mL).
With `COc1ccc([C@@H]2CC(=O)c3c(O)cc(O)cc3O2)cc1O` the Papp A→B was 3.95 ×10⁻⁶ cm/s (100 µg/mL; 2 h).
For `CN/C(=N/CCSCc1nc[nH]c1C)NC#N`, the Papp A→B was 0.55 ×10⁻⁶ cm/s (5 µM; 2 h).
The Papp A→B of `O=c1c(-c2ccc(O)cc2)coc2c([C@@H]3O[C@H](CO)[C@@H](O)[C@H](O)[C@H]3O)c(O)ccc12` is reported as 45.7 ×10⁻⁶ cm/s (100 µg/mL; 2 h).
For `CC(C)C(=O)OCc1cc2[nH]c(=S)n(Cc3cccnc3)c(=O)c2cc1Cl`, the Papp A→B was 1.4 ×10⁻⁶ cm/s (10 µM; 90 min; pH 7.4).
The Papp A→B of `CCOCC(=O)N1CCC[C@H](C(=O)NCc2nc(-c3ccc(C#N)nc3)cs2)C1` is reported as 13 ×10⁻⁶ cm/s (pH 7.4).
For `CCN1CCCC1CNC(=O)c1cc(S(N)(=O)=O)ccc1OC` (stereo not drawn), the Papp A→B was 0.16 ×10⁻⁶ cm/s (5 µM; 2 h).
For `O=c1cc(-c2ccc(O)c(O)c2)oc2cc(O)cc(O)c12`, the Papp A→B was 7.1 ×10⁻⁶ cm/s (100 µg/mL; 2 h).
The Papp A→B of `O=c1cc(-c2ccc(O)cc2)oc2c([C@@H]3O[C@H](CO)[C@@H](O)[C@H](O)[C@H]3O)c(O)cc(O)c12` is reported as 0.316 ×10⁻⁶ cm/s (100 µg/mL).
`O=C(NCc1nc(-c2ccc(C(F)(F)F)cc2)cs1)[C@H]1CCCN(C(=O)COCCN2CCCC2)C1` gave a Papp A→B of 1.8 ×10⁻⁶ cm/s (pH 7.4).
